According to ChEMBL document CHEMBL2331412, “Oxo-heterocyclic fused naphthalimides as antitumor agents: synthesis and biological evaluation” (Eur J Med Chem, 2013):
Active and inactive are the calls of the source. No cut-off for these calls is given here.

Experiments:
[1] = Cytotoxicity against human LO2 cells by SRB assay; assay type: cell-based; conditions: L02
P388 = assay: Cytotoxicity against mouse P388 cells by tetrazolium-formazan assay; assay type: functional, cell-based
A549 = assay: Cytotoxicity against human A549 cells by SRB assay; assay type: functional, cell-based
[2] = Binding affinity to Poly(dGdC).Poly(dGdC) (unknown origin)
Summary of the method: (§1)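 Fluorescence titration in 20 mM sodium phosphate pH 7.0 at 20 ± 1 °C. Compound held at 3 × 10^-6 M while polydeoxynucleotide was varied from 0 to 6.32 × 10^-5 M. Ka was obtained by nonlinear curve fitting of the data. The ratio line is the GC-polymer Ka divided by the AT-polymer Ka.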

[3] = Binding affinity to Poly(dAdT).Poly(dAdT) (unknown origin); summary of the method: as §1
Bos taurus [4] = organism: Bos taurus; assay: Inhibition of calf thymus topoisomerase 1-mediated pBR322 relaxation at 100 uM after 30 mins by agarose gel electrophoresis
Summary of the method: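 Topoisomerase I and compound were incubated 30 min at 37 °C in topo I buffer with 0.01% BSA. Reactions were stopped with SDS and loading dye, then run on 0.8% agarose in TAE for 35 min at 120 V, stained with ethidium bromide and imaged under UV.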

[5] = target: DNA topoisomerase 2-alpha (Homo sapiens) (UniProt P11388); assay: Inhibition of human topoisomerase 2a-mediated kinetoplast decatenation at 100 uM after 30 mins by agarose gel electrophoresis
Summary of the method: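 ATP-dependent kDNA decatenation by 1 unit human topo IIα. Incubated 30 min at 37 °C in 50 mM Tris-HCl pH 8, 150 mM NaCl, 10 mM MgCl2, 2 mM ATP and 0.5 mM DTT. Stopped with SDS, run on 0.8% agarose in TAE for 50 min at 120 V, stained with ethidium bromide and imaged under UV.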

DNA [6] = assay: Binding affinity to calf thymus DNA at 20 uM by circular dichroism analysis; assay type: nucleic-acid assay; conditions: Bos taurus
Summary of the method: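 Circular dichroism spectra of compound with calf thymus DNA in 20 mM Tris-HCl pH 7.5 containing 1% DMSO (v/v). Recorded in a 1 cm quartz cell over 240–300 nm.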

DNA [7] = assay: Binding affinity to calf thymus DNA at 20 uM after 1 hr by fluorimetric analysis; assay type: nucleic-acid assay; conditions: Bos taurus; 10 uM; in the assay text read “at 10 uM” for “at 20 uM”
Summary of the method: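 Fluorescence quenching with increasing calf thymus DNA in 20 mM Tris-HCl pH 7.5 containing 1% DMSO (v/v). Mixtures were stirred for 1 h at 25 °C in the dark before each spectrum was recorded. Kb came from nonlinear fitting of fluorescence intensity against DNA concentration.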

Bos taurus [8] = organism: Bos taurus; assay: Inhibition of calf thymus topoisomerase 1-mediated pBR322 relaxation at 200 uM after 30 mins by agarose gel electrophoresis
Summary of the method: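 Topoisomerase I and compound incubated 30 min at 37 °C in topoisomerase I buffer with 0.01% BSA. Reactions were stopped with 10% SDS and loading dye. Products were resolved on a 0.8% agarose gel in TAE for 35 min at 120 V, stained with ethidium bromide at room temperature and photographed under UV.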

[9] = Binding affinity to 5'ATGCGCAT3'/3'TACGCGTA5' (unknown origin)
[10] = Binding affinity to 5'ACCCCT3'/3'TGGGGA5' (unknown origin)
[11] = Binding affinity to 5'TGGCGA3'/3'ACCGCT5' (unknown origin)
[12] = Binding affinity to 5'ACCGGT3'/3'TGGCCA5' (unknown origin)
[13] = Binding affinity to 5'ACGGCT3'/3'TGCCGA5'(unknown origin)
[14] = Binding affinity to 5'ACGCCT3'/3'TGCGGA5' (unknown origin)
[15] = Binding affinity to 5'TGCGCA3'/3'ACGCGT5' (unknown origin)
[16] = Binding affinity to 5'ACCCGT3'/3'TGGGCA5' (unknown origin)
[17] = Selectivity ratio of Ka for Poly(dGdC).Poly(dGdC) (unknwon origin) to Ka for Poly(dAdT).Poly(dAdT) (unknown origin); summary of the method: as §1

Chain of DNA topoisomerase 2-alpha (Homo sapiens) (P11388 whole entry): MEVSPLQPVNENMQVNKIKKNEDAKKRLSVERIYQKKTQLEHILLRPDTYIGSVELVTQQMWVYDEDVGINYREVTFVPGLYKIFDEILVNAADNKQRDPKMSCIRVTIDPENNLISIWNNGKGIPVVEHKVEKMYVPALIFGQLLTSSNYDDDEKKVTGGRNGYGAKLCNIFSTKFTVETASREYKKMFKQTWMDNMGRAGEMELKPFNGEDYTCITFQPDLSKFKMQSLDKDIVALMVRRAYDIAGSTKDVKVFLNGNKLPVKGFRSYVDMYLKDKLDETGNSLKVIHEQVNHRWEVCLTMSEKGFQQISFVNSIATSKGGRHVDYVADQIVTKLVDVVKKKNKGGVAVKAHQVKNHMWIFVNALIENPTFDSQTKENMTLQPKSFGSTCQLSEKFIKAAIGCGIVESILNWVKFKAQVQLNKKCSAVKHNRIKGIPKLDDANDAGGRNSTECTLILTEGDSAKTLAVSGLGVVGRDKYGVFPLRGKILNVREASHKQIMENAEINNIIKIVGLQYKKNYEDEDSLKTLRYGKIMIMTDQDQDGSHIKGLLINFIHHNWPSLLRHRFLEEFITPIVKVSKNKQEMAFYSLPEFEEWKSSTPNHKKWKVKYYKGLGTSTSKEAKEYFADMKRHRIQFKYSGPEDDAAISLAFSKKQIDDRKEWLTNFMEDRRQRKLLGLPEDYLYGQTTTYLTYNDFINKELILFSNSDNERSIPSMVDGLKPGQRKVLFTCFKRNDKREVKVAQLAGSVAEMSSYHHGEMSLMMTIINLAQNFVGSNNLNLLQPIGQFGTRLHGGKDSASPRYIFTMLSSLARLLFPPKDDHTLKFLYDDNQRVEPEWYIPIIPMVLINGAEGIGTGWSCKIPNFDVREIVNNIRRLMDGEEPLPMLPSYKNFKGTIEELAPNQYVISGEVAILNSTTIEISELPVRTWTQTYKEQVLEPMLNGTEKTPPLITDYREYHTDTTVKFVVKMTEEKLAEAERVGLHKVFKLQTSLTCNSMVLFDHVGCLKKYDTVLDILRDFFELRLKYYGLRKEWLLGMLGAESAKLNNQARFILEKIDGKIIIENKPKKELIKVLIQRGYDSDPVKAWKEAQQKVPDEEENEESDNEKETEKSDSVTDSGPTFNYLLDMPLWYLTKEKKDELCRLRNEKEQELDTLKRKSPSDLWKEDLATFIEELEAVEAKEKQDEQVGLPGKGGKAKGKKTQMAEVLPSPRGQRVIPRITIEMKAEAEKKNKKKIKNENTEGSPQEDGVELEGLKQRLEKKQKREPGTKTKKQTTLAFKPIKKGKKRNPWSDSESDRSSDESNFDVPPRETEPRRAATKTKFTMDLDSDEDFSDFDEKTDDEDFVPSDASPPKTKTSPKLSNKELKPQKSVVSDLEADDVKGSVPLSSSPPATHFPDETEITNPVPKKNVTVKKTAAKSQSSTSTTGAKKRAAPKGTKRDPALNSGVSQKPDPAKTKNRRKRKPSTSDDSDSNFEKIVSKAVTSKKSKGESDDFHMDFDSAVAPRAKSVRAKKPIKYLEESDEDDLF

| SMILES | IC50 [1] | IC50 (P388) | IC50 (A549) | further results |
| --- | --- | --- | --- | --- |
| CCCCN1C(=O)c2cccc3c2c(cc2c4ccccc4oc32)C1=O | > 100000 nM | > 100000 nM | 1400 nM |  |
| CN(C)CCN1C(=O)c2cccc3c2c(cc2c4ccccc4oc32)C1=O | 5000 nM | 650 nM | 360 nM | Ka [2]: 6.36 ×10⁶ /M; Ka [3]: 5 ×10⁶ /M; Topoisomerase 1 relaxation inhibition (qualitative) (Bos taurus [4]): Active; Inhibition (qualitative) [5]: Active; Activity (DNA [6]): Active; Ka (DNA [7]): 2.89 ×10⁵ /M |
| CN(C)CCN1C(=O)c2cccc3c2c(cc2nc(-c4ccc([N+](=O)[O-])cc4)oc23)C1=O | > 100000 nM | 100000 nM | 17800 nM |  |
| CCCCn1c(=O)c2ccc3oc4ccccc4c4ccc(c1=O)c2c34 | > 100000 nM | > 100000 nM | 5390 nM |  |
| Cc1ccc(-c2nc3cc4c5c(cccc5c3o2)C(=O)N(CCN(C)C)C4=O)cc1 | 6700 nM | 19300 nM | 34700 nM |  |
| COc1ccc(-c2nc3cc4c5c(cccc5c3s2)C(=O)N(CCN(C)C)C4=O)cc1 |  | 430 nM | 16 nM |  |
| CN(C)CCN1C(=O)c2cccc3cc(N)cc(c23)C1=O [AMONAFIDE] | 5000 nM |  |  | Inhibition (qualitative) [5]: Active |
| COc1ccc(-c2nc3cc4c5c(cccc5c3o2)C(=O)N(CCN(C)C)C4=O)cc1 | 3400 nM | 1290 nM | 6600 nM |  |
| O=C1c2cccc3c2c(cc2c4ccccc4sc32)C(=O)N1CCN1CCNCC1 |  | 72400 nM | 11800 nM |  |
| O=c1c2ccc3sc4ccccc4c4ccc(c(=O)n1CCN1CCNCC1)c2c34 |  | > 100000 nM | 100000 nM |  |
| CN(C)CCN1C(=O)c2cccc3c2c(cc2nc(-c4ccccc4)oc23)C1=O | 3000 nM | 2500 nM | 530 nM |  |
| Cc1ccc(-c2nc3cc4c5c(cccc5c3s2)C(=O)N(CCN(C)C)C4=O)cc1 |  | 620 nM | 420 nM |  |
| CN(C)CCCn1c(=O)c2ccc3sc4ccccc4c4ccc(c1=O)c2c34 |  | 630 nM | 190 nM |  |
| CC[C@@]1(O)C(=O)OCc2c1cc1n(c2=O)Cc2cc3ccccc3nc2-1 |  |  |  | inhibition (Bos taurus [8]): Active |
| CN(C)CCCN1C(=O)c2cccc3c2c(cc2c4ccccc4sc32)C1=O |  | 320 nM | 250 nM |  |
| O=c1c2ccc3oc4ccccc4c4ccc(c(=O)n1CCN1CCNCC1)c2c34 | 11500 nM | 4520 nM | 29000 nM |  |
| CN(C)CCN1C(=O)c2cccc3c2c(cc2nc(-c4ccc(Cl)cc4)oc23)C1=O | > 100000 nM | 20100 nM | 72400 nM |  |
| CN(C)CCCn1c(=O)c2ccc3oc4ccccc4c4ccc(c1=O)c2c34 | 10300 nM | 3500 nM | 98300 nM |  |
| COc1ccccc1-c1nc2cc3c4c(cccc4c2o1)C(=O)N(CCN(C)C)C3=O | 1900 nM | 1300 nM | 890 nM |  |
| CCCCN1C(=O)c2cccc3c2c(cc2c4ccccc4sc32)C1=O |  | 740 nM | 1350 nM |  |
| CN(C)CCn1c(=O)c2ccc3sc4ccccc4c4ccc(c1=O)c2c34 | 4100 nM |  |  | Ka [9]: 4.76 ×10⁵ /M; Ka [10]: 1.89 ×10⁵ /M; Ka [11]: 2.13 ×10⁵ /M; Ka [12]: 4 ×10⁵ /M; Ka [13]: 3 ×10⁴ /M; Ka [14]: 1.92 ×10⁵ /M; Ka [15]: 3.33 ×10⁶ /M; Ka [16]: 9.09 ×10⁵ /M; Selectivity ratio [17]: 10; Ka [2]: 4.76 ×10⁶ /M; Ka [3]: 4.48 ×10⁵ /M; Topoisomerase 1 relaxation inhibition (qualitative) (Bos taurus [4]): Active; Inhibition (qualitative) [5]: Active; Activity (DNA [6]): Active; Ka (DNA [7]): 9.7 ×10⁴ /M |
| CN(C)CCn1c(=O)c2ccc3oc4ccccc4c4ccc(c1=O)c2c34 | 4100 nM | 1110 nM | 610 nM | Ka [9]: 8 ×10⁴ /M; Ka [10]: 1.72 ×10⁵ /M; Ka [11]: 8.4 ×10⁴ /M; Ka [12]: 1.12 ×10⁵ /M; Ka [13]: 5.9 ×10³ /M; Ka [14]: 6.9 ×10³ /M; Ka [15]: 1.28 ×10⁵ /M; Ka [16]: 1.2 ×10⁴ /M; Ka [2]: 6.89 ×10⁵ /M; Ka [3]: 1.32 ×10⁵ /M; Topoisomerase 1 relaxation inhibition (qualitative) (Bos taurus [4]): Active; Inhibition (qualitative) [5]: Active; Activity (DNA [6]): Active; Ka (DNA [7]): 1.45 ×10⁵ /M |
| COc1cc([C@@H]2c3cc4c(cc3[C@@H](O[C@@H]3O[C@@H]5CO[C@@H](C)O[C@H]5[C@H](O)[C@H]3O)[C@H]3COC(=O)[C@H]23)OCO4)cc(OC)c1O |  |  |  | Topoisomerase 1 relaxation inhibition (qualitative) (Bos taurus [4]): Active; Inhibition (qualitative) [5]: Active |
| CCCCn1c(=O)c2ccc3sc4ccccc4c4ccc(c1=O)c2c34 |  | 1200 nM | 870 nM |  |
| CN(C)CCCN1C(=O)c2cccc3c2c(cc2c4ccccc4oc32)C1=O | 6600 nM | 170 nM | 740 nM |  |
| CN(C)CCN1C(=O)c2cccc3c2c(cc2c4ccccc4sc32)C1=O | 900 nM |  |  | Selectivity ratio [17]: 10; Ka [2]: 7.6 ×10⁷ /M; Ka [3]: 8 ×10⁶ /M; Topoisomerase 1 relaxation inhibition (qualitative) (Bos taurus [4]): Active; Inhibition (qualitative) [5]: Active; Activity (DNA [6]): Active; Ka (DNA [7]): 1.1 ×10⁵ /M |
| CN(C)CCN1C(=O)c2cccc3c2c(cc2nc(-c4ccccc4)sc23)C1=O |  | 660 nM | 85 nM |  |
